Assay results from ChEMBL document CHEMBL1641489, “Syntheses, structures and antibiotic activities of LpxC inhibitors based on the diacetylene scaffold” (Bioorg Med Chem, 2011).
In brackets after ≈: the same amount, converted by molar mass.

Tests used:
[1] = test system: Escherichia coli; assay: Antibacterial activity against Escherichia coli W3110 by NCCLS assay; assay type: functional
Method in brief: (§1)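 Broth microdilution MIC per NCCLS protocol, adapted to 96-well format in LB medium containing 5% DMSO; MIC taken as lowest concentration inhibiting bacterial growth.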

[2] = test system: Escherichia coli; assay: Antibacterial activity against Escherichia coli W3110RL replaced with Rhizobium leguminosarum lpxC gene by NCCLS assay; assay type: functional
Method in brief: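 MIC by the NCCLS protocol in LB medium with 5% DMSO. Strain: E. coli with native lpxC replaced by the R. leguminosarum gene.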

[3] = test system: Escherichia coli; assay: Antibacterial activity against Escherichia coli W3110PA replaced with Pseudomonas aeruginosa lpxC gene by NCCLS assay; assay type: functional
Method in brief: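 MIC by the NCCLS protocol in LB medium with 5% DMSO. Strain: W3110 with chromosomal lpxC swapped for P. aeruginosa lpxC. The swap was made by λ-red recombination in DY330 and moved into W3110 by P1vir transduction, selecting on LB/agar with 15 μg/mL L-161,240 and 10 mM sodium citrate.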

[4] = test system: Pseudomonas aeruginosa; assay: Antibacterial activity against Pseudomonas aeruginosa PAO1 by NCCLS assay; assay type: functional; method in brief: as §1
[5] = target: T1, UDP-3-O-acyl-N-acetylglucosamine deacetylase (Escherichia coli K-12, UniProt P0A725); assay: Inhibition of Escherichia coli LpxC
T1 sequence (P0A725 whole entry): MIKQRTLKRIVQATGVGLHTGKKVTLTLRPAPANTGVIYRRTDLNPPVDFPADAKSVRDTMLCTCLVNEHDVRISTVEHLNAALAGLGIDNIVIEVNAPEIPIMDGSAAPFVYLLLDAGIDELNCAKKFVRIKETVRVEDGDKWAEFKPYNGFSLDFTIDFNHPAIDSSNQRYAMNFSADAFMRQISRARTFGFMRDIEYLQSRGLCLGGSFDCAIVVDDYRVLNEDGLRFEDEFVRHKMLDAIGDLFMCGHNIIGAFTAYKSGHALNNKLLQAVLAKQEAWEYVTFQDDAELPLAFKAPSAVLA

Row | Structure (SMILES) | MIC [1] [µg/mL] | MIC [2] [µg/mL] | MIC [3] [µg/mL] | MIC [4] [µg/mL] | Ki ([5]; read-out: Ki) [nM] | Ki ([5]; read-out: Ki(app)) [nM]
1 | C[C@@H](O)[C@H](NC(=O)c1ccc(C#CC#Cc2ccccc2)cc1)C(=O)NO | 0.05 (≈ 0.138 µM) | 6.3 (≈ 17.4 µM) | 0.7 (≈ 1.93 µM) | 0.7 (≈ 1.93 µM) | 0.18 | 0.55
2 | C[C@@H](O)[C@H](NC(=O)c1ccc(C#CC#Cc2ccc(N)cc2)cc1)C(=O)NO | 0.03 (≈ 0.0795 µM) | 3.9 (≈ 10.3 µM) | 0.5 (≈ 1.32 µM) | 0.5 (≈ 1.32 µM) |  | 
3 | C[C@@H](O)[C@H](NC(=O)c1ccc(C#CC#Cc2cccc(N)c2)cc1)C(=O)NO | 0.06 (≈ 0.159 µM) | 6.3 (≈ 16.7 µM) | 1.3 (≈ 3.44 µM) | 1.3 (≈ 3.44 µM) |  | 
4 | C[C@@H](O)[C@H](NC(=O)c1ccc(C#CC#Cc2ccccc2N)cc1)C(=O)NO | 0.5 (≈ 1.32 µM) | > 25 | 8.3 (≈ 22 µM) | 12.5 (≈ 33.1 µM) |  | 
5 | C[C@H](O)[C@H](NC(=O)c1ccc(C#CC#Cc2ccc(N)cc2)cc1)C(=O)NO | 0.07 (≈ 0.185 µM) | 12.5 (≈ 33.1 µM) | 0.8 (≈ 2.12 µM) | 0.9 (≈ 2.38 µM) |  | 
6 | C[C@@H](O)[C@@H](NC(=O)c1ccc(C#CC#Cc2ccc(N)cc2)cc1)C(=O)NO | 6.3 (≈ 16.7 µM) | > 25 | > 25 | > 25 |  | 
7 | C[C@H](O)[C@@H](NC(=O)c1ccc(C#CC#Cc2ccc(N)cc2)cc1)C(=O)NO | 3.1 (≈ 8.21 µM) | > 25 | > 25 | > 25 |  | 
8 | C[C@@H](O)[C@H](NC(=O)c1ccc(C#Cc2ccc(CN3CCOCC3)cc2)cc1)C(=O)NO | 0.2 (≈ 0.457 µM) | 125 (≈ 286 µM) | 1.3 (≈ 2.97 µM) | 1.6 (≈ 3.66 µM) |  | 
